Positions count from the first letter of the chain named. Names and notes keep the numbering of the source. “Also recorded” adds a separate entry of the source.

By stoichiometry N is commonly meant a count of units in the complex or per binding partner.

Data set [1] can be described thus: Oligomeric status by native PAGE. It is filed as physicochemical. To be noted: 15 μg protein, 10% native gel (legend: 12%), Coomassie blue. An outline of the steps:
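Purified untagged 14‐3‐3ζ WT and mutant apoproteins (E. coli‐expressed, Ni‐NTA plus size exclusion, TEV‐cleaved), buffer‐exchanged into 50 mM Na‐HEPES pH 8.0, 150 mM NaCl, 10% glycerol, then run under nondenaturing conditions. Migration read as monomer or dimer.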

Data set [2] in a line: Gel filtration, Hiload 16/600 Superdex 200. It is filed as physicochemical. The gist of the method: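 After His‐tag removal with TEV protease, untagged 14‐3‐3ζ WT or mutant protein from E. coli BL21 DE3 was run on the Superdex 200 column in 50 mM Tris/Cl pH 8.0, 400 mM NaCl, 10% glycerol. Peak fractions collected and elution profile recorded.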
(Size exclusion chromatography separates by hydrodynamic size, large species first.)

For data set [3], the system named is 14‐3‐3. To be noted: cited from earlier work.
The target of data set [4] is T1, 14-3-3ζ WT (human), P63104.
T1 chain: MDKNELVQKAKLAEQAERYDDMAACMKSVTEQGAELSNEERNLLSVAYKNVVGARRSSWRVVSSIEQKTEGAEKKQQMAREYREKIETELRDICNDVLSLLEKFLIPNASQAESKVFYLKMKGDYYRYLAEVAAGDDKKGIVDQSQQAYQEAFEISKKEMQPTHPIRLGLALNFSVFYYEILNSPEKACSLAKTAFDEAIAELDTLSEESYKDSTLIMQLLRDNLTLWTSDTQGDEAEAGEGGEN
In words: native gel or EMSA. To be noted: remark: other sources report otherwise.

The test system of data set [5] is FAM‐labeled peptides (mode2 phosphopeptide). In words: Peptide binding ability of 14‐3‐3ζ mutant proteins by fluorescence polarization. To be noted: FP; FAM‐labeled peptide 62.5 nM, protein 8 to 0.0625 μM, 25°C, 30 min. An outline of the steps:
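Untagged 14‑3‑3ζ mutants (E. coli BL21 DE3; Ni‑NTA, SEC, TEV cleavage) in 50 mM Na‑HEPES pH 8.0, 150 mM NaCl, 10% glycerol. Protein titrated 8 to 0.0625 μM against constant 62.5 nM N‑terminal FAM‑labeled phosphopeptide. Incubated 30 min at 25°C in the dark before anisotropy reading; K_D fitted.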
(Fluorescence polarisation rises when a labelled molecule tumbles more slowly, as on binding a larger partner.)

Data set [6] concerns 14‐3‐3ζ WT and mutant proteins. In words: ATPase activity. It counts as biochemical, human. To be noted: 10 μM protein, 1 mM ATP, 37°C, 2 h; three independent experiments.
Data set [7] in a line: Thermal stability by nano‐DSF. It is filed as physicochemical.
Data set [8] deals with the molecule itself. In words: native gel or EMSA.
Data set [9] deals with 14‐3‐3. To be noted: ref 16 (Ramteke et al.); cited from earlier work.

For the molecule “14‐3‐3ζ WT: wild-type 14‐3‐3ζ protein expressed in E. coli”, the “migration on native PAGE / oligomeric state” value in data set [1] is given as “migrated as dimers”. Further, the “gel filtration elution volume” value in [2] came out at 68 mL.
Regarding `Nc1ncnc2c1ncn2[C@@H]1O[C@H](COP(=O)(O)O)[C@@H](O)[C@H]1O` [AMP], in [3], the “binding to 14‐3‐3 alone” value is reported as “Neither AMP nor the nonphospho ChREBP peptide alone can bind strongly to the 14‐3‐3” and the “effect of AMP on 14‐3‐3‐ChREBP peptide complex” value is reported as “stabilizes 14‐3‐3‐ChREBP peptide‐complex”.

B1: 14-3-3ζ WT, P63104 1-245 (natural protein)
chain: T1 chain
Regarding B1, the stoichiometry N in data set [4] worked out at 2.

B2: N173V (protein)
chain: T1 chain with N173V
modifications: left off: His6, end not stated, cleaved
Turning to B2, the “peptide binding of 14‐3‐3ζ mutant protein (in words)” value (“peptide binding” below) in data set [5] is on record as “defective in peptide binding assays; also recorded: binds less well to the phosphopeptide ligands”. Also, the “migration on native PAGE / oligomeric state” value in [1] is “migrated as dimers”. Besides, the “ATPase activity (in words, compared with WT)” value in data set [6] is “had increased ATPase activity and has more affinity for ATP; also recorded: enhanced ATPase activity”. Also, the “thermal stability (in words)” value in [7] is “more stable than the D124A”.

B3: 14-3-3ζ E131A (natural protein, human, UniProt P63104 1-245, looked up)
chain: T1 chain with E131A
With B3, the “stoichiometry N” value in [8] stood at 2.

B4: D124A (protein)
chain: T1 chain with D124A
modifications: left off: His6, end not stated, cleaved
In the case of B4, the “peptide binding” value in data set [5] is “defective in peptide binding”. Besides, the “migration on native PAGE / oligomeric state” value in data set [1] is reported as “migrated as dimers”. The “ATPase activity (earlier study)” value in data set [9] was “increase in ATPase activity”. The “ATPase activity (in words, compared with WT)” value in [6] was “higher than that of the WT protein; also recorded: enhanced ATPase activity”.

B5: E180A: 14‐3‐3ζ amphipathic pocket mutant (protein)
chain: T1 chain with E180A
modifications: left off: His6, end not stated, cleaved
With B5, in [1], the “migration on native PAGE / oligomeric state” value is “migrated as dimers”. In addition, in data set [6], the “ATPase activity (in words, compared with WT)” value is reported as “made no difference to the ATPase activity”.

B6: E131AE180A: 14‐3‐3ζ double mutant (protein, UniProt P63104 1-245, looked up, variant E131A E180A)
14-3-3 protein zeta/delta: T1 chain with E131A, E180A
Turning to B6, the “ATPase activity (in words, compared with WT)” value in [6] is recorded as “decreased dramatically”.

B7: 14-3-3ζ N173V (natural protein, human, UniProt P63104 1-245, looked up)
chain: T1 chain with N173V
As to B7, the “stoichiometry N” value in [8] stood at 2.

B8: 14-3-3ζ E180AN173V (natural protein, human, UniProt P63104 1-245, looked up)
chain: T1 chain with N173V, E180A
On to B8, for which the “stoichiometry N” value in [8] was found to be 2.

B9: E131A (protein)
chain: T1 chain with E131A
modifications: left off: His6, end not stated, cleaved
In the case of B9, the “migration on native PAGE / oligomeric state” value in [1] was “migrated as dimers”. Moreover, in [6], the “ATPase activity (in words, compared with WT)” value is given as “made no difference to the ATPase activity”.

B10: E180AN173V: 14‐3‐3ζ double mutant (protein)
chain: T1 chain with N173V, E180A
modifications: left off: His6, end not stated, cleaved
Consider B10, for which the “migration on native PAGE / oligomeric state” value in [1] is “migrated as dimers”. Also, the “thermal stability (in words)” value in data set [7] was “most unstable and prone to aggregation”.

B11: E131AN173V: 14‐3‐3ζ double mutant (protein)
chain: T1 chain with E131A, N173V
modifications: left off: His6, end not stated, cleaved
As for B11, in [1], the “migration on native PAGE / oligomeric state” value is “migrated as dimers”.

B12: Y82A: 14‐3‐3ζ mutant, monomer, ATPase null mutant (protein)
chain: T1 chain with Y82A
modifications: left off: His6, end not stated, cleaved
As to B12, in data set [5], the “peptide binding” value is “bound the peptide with comparable affinity to the WT; also recorded: bind all peptides with the same affinity as the WT”. Besides, the “migration on native PAGE / oligomeric state” value in [1] was “could be monomeric in nature”. In addition, the “ATPase activity (in words, compared with WT)” value in data set [6] was “near background luminescence readings‐ it is practically an ATPase null mutant”. The “gel filtration elution volume” value in data set [2] worked out at 74 mL.

B13: 14-3-3ζ E131AN173V (natural protein, human, UniProt P63104 1-245, looked up)
chain: T1 chain with E131A, N173V
Consider B13, for which the “stoichiometry N” value in data set [8] came to 2.

B14: R55A: 14‐3‐3ζ dimer interface mutant (protein)
chain: T1 chain with R55A
modifications: left off: His6, end not stated, cleaved
Take B14: the “peptide binding” value in data set [5] was “bind all peptides with the same affinity as the WT”. Further, the “migration on native PAGE / oligomeric state” value in [1] is “migrated as dimers”. Moreover, the “ATPase activity (earlier study)” value in data set [9] is “reduction in ATP binding and hydrolysis; also recorded: ATPase defective mutant; also recorded: decrease in the ATPase activity”.

B15: 14-3-3ζ F117AN173V (natural protein, human, UniProt P63104 1-245, looked up)
chain: T1 chain with F117A, N173V
For the molecule B15, the “stoichiometry N” value in [8] came out at 2.

B16: 14-3-3ζ D124A (natural protein, human, UniProt P63104 1-245, looked up)
chain: T1 chain with D124A
Consider B16, for which, in data set [8], the “stoichiometry N” value came to 2.

B17: F117AN173V (protein)
chain: T1 chain with F117A, N173V
modifications: left off: His6, end not stated, cleaved
Regarding B17, the “migration on native PAGE / oligomeric state” value in data set [1] is “migrated as dimers”.

B18: Y82AN173V: 14‐3‐3ζ double mutant, monomer (protein)
chain: T1 chain with Y82A, N173V
modifications: left off: His6, end not stated, cleaved
For B18, in data set [1], the “migration on native PAGE / oligomeric state” value is recorded as “could be monomeric in nature”. For the same molecule, in [6], the “ATPase activity (in words, compared with WT)” value is recorded as “some ATPase activity (less than the WT)”; the “ATPase activity as percentage of the N173V mutant” value is recorded as 20%; the “reduction in ATPase activity compared with N173V” value stood at 80%.

B19: 14-3-3ζ E180A (natural protein, human, UniProt P63104 1-245, looked up)
chain: T1 chain with E180A
Turning to B19, the “stoichiometry N” value in [8] turned out to be 2.

B20: 14-3-3ζ R55A (natural protein, human, UniProt P63104 1-245, looked up)
chain: T1 chain with R55A
Turning to B20, in data set [8], the “stoichiometry N” value came out at 2.

The values are drawn from article PMC12429009 (The FASEB Journal, 2025).
